experiment: Inhibition of human IgG-FcRn interaction by competition ELISA
Summary of the method: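 Competition ELISA: test compounds at various concentrations mixed with 3 nM human IgG, then incubated on plates coated with soluble human FcRn. Inhibition of hIgG binding to shFcRn measured; IC50 reported in µM.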

IC50 [µM] | Structure (SMILES)
> 1000 | N#CC(C(=O)NCc1cccs1)c1nc2ccccc2nc1N1CCCCCC1 (stereo not given)
100 | COc1cccc(CCNC(=O)C(C#N)c2nc3ccccc3nc2N2CCCCCC2)c1 (stereo not given)
> 500 | COc1cccc(CNC(=O)C(C#N)c2nc3ccccc3nc2N2CCCN(CCO)CC2)c1 (stereo not given)
> 500 | COc1cccc(CNC(=O)C(C#N)c2nc3ccccc3nc2NCc2ccccc2)c1 (stereo not given)
> 500 | COc1cccc(CNC(=O)C(C#N)c2nc3ccccc3nc2N2CCOCC2)c1 (stereo not given)
400 | N#CC(C(=O)NCc1cccc(OCCN2CCOCC2)c1)c1nc2ccccc2nc1N1CCCCCC1 (stereo not given)
10 | COc1cccc(CNC(=O)C(C#N)c2nc3ccccc3nc2N2CCCCCC2)c1 (stereo not given)
> 250 | C=CCCNC(=O)C(C#N)c1nc2ccccc2nc1N1CCCCCC1 (stereo not given)
> 500 | COc1cccc(CNC(=O)C(C#N)c2nc3ccccc3nc2Sc2ccccc2)c1 (stereo not given)
> 500 | COc1cccc(CNC(=O)C(C#N)c2nc3ccccc3nc2N2CCCN(C(C)=O)CC2)c1 (stereo not given)
> 150 | COCCCNC(=O)C(C#N)c1nc2ccccc2nc1N1CCCCCC1 (stereo not given)
100 | COc1cccc(CNC(=O)C(C#N)c2nc3ccc(C#N)cc3nc2N2CCCCCC2)c1 (stereo not given)
> 500 | COc1cccc(CNC(=O)C(C#N)c2nc3ccc(C(=O)NCc4cccnc4)cc3nc2N2CCCCCC2)c1 (stereo not given)
> 500 | COc1cccc(CNC(=O)C(C#N)c2nc3ccccc3nc2NC2CCCCCC2)c1 (stereo not given)
> 500 | COc1cccc(CNC(=O)C(C#N)c2nc3ccccc3nc2N2CCCOCC2)c1 (stereo not given)
40 | N#CC(C(=O)NCc1cccc(-c2nccs2)c1)c1nc2ccccc2nc1N1CCCCCC1 (stereo not given)
200 | CN(C)CCCOc1cccc(CNC(=O)C(C#N)c2nc3ccccc3nc2N2CCCCCC2)c1 (stereo not given)
100 | N#CC(C(=O)NCc1cccc(Cl)c1)c1nc2ccccc2nc1N1CCCCCC1 (stereo not given)
500 | COc1cccc(CNC(=O)C(C#N)c2nc3ccc([N+](=O)[O-])cc3nc2N2CCCCCC2)c1 (stereo not given)
40 | COc1ccc([C@H](C)NC(=O)C(C#N)c2nc3ccccc3nc2N2CCCCCC2)cc1 (stereo not given in full)
> 1000 | N#CC(C(=O)NCc1ccccn1)c1nc2ccccc2nc1N1CCCCCC1 (stereo not given)
> 500 | COc1cccc(CNC(=O)C(C#N)c2nc3ccccc3nc2N2CCCNCC2)c1 (stereo not given)
> 500 | N#CC(C(=O)NCc1ccccc1)c1nc2ccccc2nc1N1CCCCCC1 (stereo not given)
200 | Cc1cncc(Oc2cccc(CNC(=O)C(C#N)c3nc4ccccc4nc3N3CCCCCC3)c2)n1 (stereo not given)
250 | COc1ccc(CNC(=O)C(C#N)c2nc3ccccc3nc2N2CCCCCC2)cc1OC (stereo not given)
2 | COc1ccc(C(CN2CCOCC2)NC(=O)C(C#N)c2nc3ccccc3nc2N2CCCCCC2)cc1 (stereo not given)
150 | N#CC(C(=O)NCc1cccc(F)c1)c1nc2ccccc2nc1N1CCCCCC1 (stereo not given)
> 500 | COc1cccc(CNC(=O)C(C#N)c2nc3ccccc3nc2N2CCCCC2)c1 (stereo not given)

IC50 [µM] | Structure (SMILES)
150 | COc1ccccc1CNC(=O)C(C#N)c1nc2ccccc2nc1N1CCCCCC1 (stereo not given)
> 500 | COc1cccc(CNC(=O)C(C#N)c2nc3ccccc3nc2N2CCCC3CCCCC32)c1 (stereo not given)
30 | COc1cccc(CNC(=O)C(C#N)c2nc3cc(Cl)c(Cl)cc3nc2N2CCCCCC2)c1 (stereo not given)
> 1000 | N#CC(C(=O)NCc1cccnc1)c1nc2ccccc2nc1N1CCCCCC1 (stereo not given)
> 500 | COc1cccc(CNC(=O)C(C#N)c2nc3ccccc3nc2N2CCCN(C(=O)OCc3ccccc3)CC2)c1 (stereo not given)
6 | COc1cccc(CNC(=O)C(C#N)c2nc3ccccc3nc2N2CCCCCCC2)c1 (stereo not given)
> 500 | CCCCNC(=O)C(C#N)c1nc2ccccc2nc1N1CCCCCC1 (stereo not given)
> 500 | N#CC(C(=O)NCc1ccc(OCCN2CCOCC2)cc1)c1nc2ccccc2nc1N1CCCCCC1 (stereo not given)
120 | COc1ccc(CCNC(=O)C(C#N)c2nc3ccccc3nc2N2CCCCCC2)cc1 (stereo not given)
80 | N#CC(C(=O)NCc1cccc(OC(F)(F)F)c1)c1nc2ccccc2nc1N1CCCCCC1 (stereo not given)
> 500 | N#CC(C(=O)NCCc1ccc(N)cc1)c1nc2ccccc2nc1N1CCCCCC1 (stereo not given)
> 500 | COc1cccc(CNC(=O)C(C#N)c2nc3ccc(C(=O)NCCc4cccnc4)cc3nc2N2CCCCCC2)c1 (stereo not given)
> 500 | COc1cccc(CNC(=O)C(C#N)c2nc3ccccc3nc2NC2CC3CCC2C3)c1 (stereo not given)
> 500 | N#CC(C(=O)NCc1ccc(O)cc1)c1nc2ccccc2nc1N1CCCCCC1 (stereo not given)
> 500 | COc1cccc(CNC(=O)C(C#N)c2nc3cc(OC)ccc3nc2N2CCCCCC2)c1 (stereo not given)
> 1000 | N#CC(C(=O)NCc1ccco1)c1nc2ccccc2nc1N1CCCCCC1 (stereo not given)
> 500 | N#CC(C(=O)NCC1CCCCC1)c1nc2ccccc2nc1N1CCCCCC1 (stereo not given)
> 500 | COc1cccc(CNC(=O)C(C#N)c2nc3ccc(C(=O)Nc4ccccc4)cc3nc2N2CCCCCC2)c1 (stereo not given)
> 500 | COc1cccc(CNC(=O)C(C#N)c2nc3ccccc3nc2N2CCN(C)CC2)c1 (stereo not given)
> 500 | COc1cccc(CNC(=O)C(C#N)c2nc3ccccc3nc2Nc2ccccc2)c1 (stereo not given)
40 | COc1ccc([C@@H](C)NC(=O)C(C#N)c2nc3ccccc3nc2N2CCCCCC2)cc1 (stereo not given in full)
120 | COCCNC(=O)C(C#N)c1nc2ccccc2nc1N1CCCCCC1 (stereo not given)
400 | COc1cccc(CNC(=O)C(C#N)c2nc3ccc(C(=O)NCCCN(C)C)cc3nc2N2CCCCCC2)c1 (stereo not given)
> 500 | CN(C)c1ccc(CNC(=O)C(C#N)c2nc3ccccc3nc2N2CCCCCC2)cc1 (stereo not given)
40 | N#Cc1ccc(CNC(=O)C(C#N)c2nc3ccccc3nc2N2CCCCCC2)cc1 (stereo not given)
> 500 | COc1cccc(CNC(=O)C(C#N)c2nc3ccccc3nc2N2CCCN(C)CC2)c1 (stereo not given)
50 | COc1ccc(CNC(=O)C(C#N)c2nc3ccccc3nc2N2CCCCCC2)cc1 (stereo not given)

Source: ChEMBL document CHEMBL2321849, “Discovery and structure-activity relationships of small molecules that block the human immunoglobulin G-human neonatal Fc receptor (hIgG-hFcRn) protein-protein interaction” (Bioorg Med Chem Lett, 2013)
